Assay outcomes as filed in PubChem.
APP 5UTR inh – APP translation inhibition | SH-SY5Y APP 5'UTR-luciferase reporter, luminescence | hit rate 0.82% among 190,000 | AID 1285 | inhibition, % at 2 µM;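 active = inhibition above a set limit, derived from the sample mean plus 3 SD, cut at about 45% in these data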
APP 5'UTR act – APP 5'UTR luciferase reporter activation | SH-SY5Y APP 5'UTR luciferase reporter, luminescence; zero percent = DMSO vehicle wells | activation, % at 2 µM | hit rate 1% among 190,000;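 active = activation above a set limit, based on mean plus 3 SD of controls, cut at about 140% in these data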
NF-kB neuron act – raises NF-kB expression in human neuronal cells; AID 1239; hit rate 1.6% among 190,000; fold change at 12.5 µM; NF-kB reporter expression; stronger effect = higher value; in the data active = fold change above about 3.3
FLuc act counter – firefly luciferase counter-screen for stimulation assays; 200,000 tested, under 10 active; ATPlite luciferase biochemical, luminescence, 10 min; 0 = ATP-free wells, 1 = DMSO control; AID 1027; activation factor at 10 µM;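 active = luciferase activation factor, scaled between plate controls, of at least 2 with compound at 10 µM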
Target sequence (P08659 whole entry, looked up): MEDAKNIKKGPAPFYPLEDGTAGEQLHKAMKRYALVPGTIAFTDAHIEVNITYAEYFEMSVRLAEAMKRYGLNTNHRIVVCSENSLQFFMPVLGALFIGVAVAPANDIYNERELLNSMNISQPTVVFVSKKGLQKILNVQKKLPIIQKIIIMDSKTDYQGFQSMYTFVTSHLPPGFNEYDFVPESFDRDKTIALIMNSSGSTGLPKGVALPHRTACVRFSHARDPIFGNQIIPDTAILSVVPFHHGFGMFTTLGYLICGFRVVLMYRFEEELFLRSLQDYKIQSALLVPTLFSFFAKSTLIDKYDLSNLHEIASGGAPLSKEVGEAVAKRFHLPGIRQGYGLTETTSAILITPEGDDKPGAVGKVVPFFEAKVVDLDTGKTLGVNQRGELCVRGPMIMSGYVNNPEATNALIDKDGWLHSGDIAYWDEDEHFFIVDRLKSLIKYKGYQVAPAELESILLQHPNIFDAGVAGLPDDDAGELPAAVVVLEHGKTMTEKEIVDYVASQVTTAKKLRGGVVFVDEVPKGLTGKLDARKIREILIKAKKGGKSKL
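System: Luciferase/luciferin detection reagent, cell-free biochemical luciferase assay | Medium: PBS buffer for ATP | Dosing: Test compounds dosed from 2 mM stocks in 100% DMSO | Timing: 10 min at ambient temperature | Signal: Luminescence measurement of luciferase light output | Evaluation: Luciferase activation, seen as luminescence increase over controls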
STAT1 activator – activators of IFN-gamma induced STAT1 signaling; NIH 3T3 STAT1-luciferase reporter, luminescence; 100% = IFN-gamma alone, no compound; activation (% of control), % at 5.5 µM; hit rate 2.6% among 200,000; AID 932;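 active = activation above the screen-wide mean activation plus 3 SD, cut at about 130% in these data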;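 note: raw ratio to IFN-gamma control signal so 100% means no change and 0% no light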
FLuc inh counter – counter-screen for luciferase assay inhibitors: firefly luciferase inhibition. P08659. ATPLite firefly luciferase biochemical luminescence, 10 min. inhibition, % at 10 µM. hit rate 1.5% among 200,000. AID 1006;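 active = inhibition above about 50% when tested at 10 µM, limit read from the data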
Active calls of the source: *; . = not tested or not shown. The list is not random: actives were taken first. Their share in the collection is about 4.8%.

SMILES | APP 5UTR inh | APP 5'UTR act | NF-kB neuron act | FLuc act counter | STAT1 activator | FLuc inh counter
CC(=O)N1CC(=O)N(Cc2ccccc2)/C(=C/c2ccccc2)C1=O | 7.6 | -7.6 | 0.82 | 1 | 99.5 | 0.3
COc1cc([C@@H]2C[C@H]3CN(c4ccccc4)C(=O)[C@]34CCCN24)cc(OC)c1OC | -0.8 | 0.8 | 0.92 | 1 | 109.9 | -4.1
CCOc1ccc(/C=C/C(=O)C(C(N)=O)=C2SCCS2)cc1 | -29.8 | 29.8 | 1.92 | 0.4 | 104.1 | 58.0*
O=C(Nc1ccncc1)c1cccc(F)c1 | -4.6 | 4.6 | 1.03 | 1.1 | 100.0 | -8.3
CC(=O)NS(=O)(=O)c1ccc(NC(=O)CSc2ccc(C)cc2)cc1 | -31.0 | 31.0 | 1.05 | 1 | 103.8 | 1.8
O=c1c2ccccc2nnn1CSc1ccc2c(c1)OCCO2 | -113.0 | 112.9 | 4.2* | 0.9 | 146.4* | 8.6
CC(C)COC(=O)Nc1nnc(Cc2ccccc2)s1 | 11.3 | -11.3 | 2.41 | 1 | 133.3* | -3.4
O=C(OCc1cc(=O)n2cc(Br)ccc2n1)C1COc2ccccc2O1 (configuration not stated) | 9.3 | -9.3 | 1.32 | 1.1 | 103.7 | -10.2
O=C(NCc1cccs1)C1CC(=O)N(c2ccc(Cl)cc2)C1 (configuration not stated) | 5.4 | -5.4 | 1.04 | 1 | 103.8 | -3.3
O=[N+]([O-])c1ccc2[nH]nc(-c3ccccc3)c2c1 | -20.9 | 20.9 | 1.7 | 1.1 | 100.6 | -5.8
COC(=O)c1sc2ccccc2c1C(=O)OC | -10.1 | 10.1 | 1.2 | 1.1 | 90.6 | -8.1
Cc1ccnc(NC(=O)c2ccc(S(=O)(=O)c3ccccc3)cc2)c1 | -13.1 | 13.1 | 1.25 | 1 | 98.7 | -2.2
CCOc1ccc(-c2ccc(SCC(=O)Nc3nnc(CC)s3)nn2)cc1 | -115.1 | 115.1 | 2.8 | 0.3 | 113.0 | 65.3*
CC(NC(=O)c1ccc(F)cc1)C(=O)NC1=NCCS1 (configuration not stated) | -4.5 | 4.5 | 1.16 | 1 | 98.2 | -1.1
O=C1CNC(=O)/C(=C/c2ccco2)N1 | -20.3 | 20.3 | 1.27 | 1 | 98.3 | 1.7
COc1ccc(CNC(=O)c2c(C)nc3ccccn23)cc1 | -7.1 | 7.1 | 0.77 | 1.1 | 91.3 | -5.3
CCOC(=O)c1sc(-c2ccc(Br)cc2)cc1N | -77.0 | 77.0 | 2.5 | 0.9 | 137.3* | 13.0
Cc1ccc(C(=O)Nc2cc3ccccc3oc2=O)cc1 | 66.1* | -66.1 | 1.05 | 0.1 | 11.9 | 86.6*
Cc1ccc(-c2nnc(-c3ccncc3)n2-c2ccc(C)cc2)cc1 | -3.9 | 3.9 | 1.21 | 1 | 106.8 | -3.5
COCCNC(=O)CN(Cc1cccs1)C(=O)CCC(=O)Nc1nccs1 | -0.1 | 0.1 | 1.08 | 1.1 | 100.7 | -9.8
COC(=O)c1sc(S(=O)(=O)N2CCC(C(N)=O)CC2)c(C(=O)OC)c1C | 0.8 | -0.8 | 1.29 | 1 | 98.1 | -4.2
CC1CN(c2ccc(Cl)cc2[N+](=O)[O-])CCN1S(C)(=O)=O (configuration not stated) | -15.9 | 15.9 | 1.33 | 1.1 | 103.0 | -5.1
COc1ccc(-c2cc3nc(-c4ccccc4)cc(N4CCC(O)CC4)n3n2)cc1 | -3.0 | 3.0 | 0.51 | 1 | 102.2 | -2.4
O=C(NCCCN1CCOCC1)c1cc(-c2ccc(O)cc2)on1 | -17.8 | 17.8 | 1.9 | 1 | 98.0 | -1.7
Cc1ccc(OCC(=O)Nc2cccc(S(=O)(=O)N3CCCCCC3)c2)c([N+](=O)[O-])n1 | 5.3 | -5.3 | 1.21 | 1 | 95.5 | -3.7
SMILES | APP 5UTR inh | APP 5'UTR act | NF-kB neuron act | FLuc act counter | STAT1 activator | FLuc inh counter
O=C(Nc1ccc2c(c1)OCCO2)NC12CC3CC(CC(C3)C1)C2 | -90.0 | 90.0 | 1.71 | 0.9 | 142.3* | 8.0
FC(F)(F)Oc1ccc(Nc2nc3ccccc3o2)cc1 | -76.8 | 76.8 | 1.89 | 1 | 133.8* | 4.9
CCOC(=O)c1c(NC(=O)c2c(-c3ccccc3)noc2C)sc(C)c1-c1ccccc1 | 39.8 | -39.8 | 0.71 | 1.1 | 136.5* | -6.0
CCSc1nncn1/N=C/c1ccc(OC)c(OC)c1 | -19.3 | 19.3 | 1.46 | 1 | 101.5 | -4.3
Cn1c(=NC(=O)C2CCCCC2)sc2cc([N+](=O)[O-])ccc21 | -12.6 | 12.6 | 0.91 | 1 | 103.0 | -4.8
O=c1c(Br)c(NCc2ccccc2)cnn1-c1ccc(F)cc1 | -20.8 | 20.8 | 1.85 | 1.1 | 129.3* | -9.3
CN1CCN(c2nc(-c3ccccc3)ncc2S(=O)(=O)c2ccccc2)CC1 | -13.3 | 13.2 | 0.96 | 1 | 98.9 | -0.9
O=C(Nc1ccc(Cl)cn1)c1ccccc1F | -182.9 | 182.9* | 2.86 | 0.6 | 132.8* | 41.9
Nc1c(C(=O)c2ccccc2)sc2snc(SCC(=O)c3ccccc3)c12 | -38.0 | 38.0 | 1.34 | 1 | 105.9 | -4.6
CC(=O)c1cc(NC(=O)c2ccccc2)c(=O)oc1C | -9.3 | 9.3 | 6.09* | 1 | 96.3 | 1.3
Cc1ccc(C2=Nc3ccccc3N(C(=O)c3ccccc3)C(C)C2)cc1 (configuration not stated) | 9.8 | -9.8 | 0.83 | 1.1 | 97.5 | -8.0
COCCCNC(=O)C(=O)C1C(=O)Nc2ccccc21 (configuration not stated) | 12.4 | -12.4 | 0.91 | 1.1 | 100.1 | -8.4
Cc1ccc(NC(=O)Cn2cccc2)c(Br)c1 | 1.9 | -1.9 | 1.73 | 1 | 108.1 | 0.0
O=c1c2ccccc2nnn1CSc1nnc2ccccn12 | -78.3 | 78.3 | 1.72 | 1 | 146.3* | -2.3
O=C(NCc1cccs1)C(=O)NCC(c1ccco1)N1CCN(c2ccccc2F)CC1 (configuration not stated) | -8.3 | 8.3 | 1.2 | 1 | 93.6 | -3.0
CCOC(=O)c1[nH]c(C)c(C(=O)Nc2ccc(C)cc2C)c1C | 70.2* | -70.2 | 1.3 | 1 | 103.4 | 0.3
O=C(N/N=C/c1cccs1)c1cc(-c2ccncc2)nc2ccccc12 | 94.6* | -94.6 | 2.8 | 1 | 107.8 | -0.2
NNC(=O)c1sc(-c2ccc(Cl)cc2)cc1N | -6.7 | 6.7 | 1.13 | 1 | 134.5* | 0.8
CCCCNc1nc2ccccc2nc1Cl | -19.8 | 19.8 | 1.01 | 1 | 93.8 | -4.7
O=C(CSc1nnc(NC2CCCCC2)s1)Nc1ccc2c(c1)C(=O)c1ccccc1C2=O | -86.0 | 86.0 | 1.16 | 1 | 139.2* | 2.4
N#Cc1c(NC(=O)c2nc3ncccn3n2)sc2c1CCCCC2 | 18.5 | -18.5 | 2.39 | 0.4 | 117.6 | 56.9*
COc1cc(-c2nnc(-c3cccs3)o2)cc(OC)c1OC | -1.1 | 1.1 | 0.82 | 1 | 105.7 | 3.3
CN(CC(=O)Nc1cccc(F)c1)C(=O)CCCc1cccs1 | 6.3 | -6.3 | 0.87 | 1 | 100.7 | -0.1
CC(=O)NC(=S)Nc1ccc2oc(-c3cc(F)c(F)cc3Cl)nc2c1 | -170.2 | 170.2* | 2.36 | 1 | 114.9 | -1.7
CCOC(=O)C1CCN(C(=O)c2cc3cc(Br)ccc3oc2=O)CC1 | -9.9 | 9.9 | 1.28 | 1.1 | 105.3 | -7.2
O=c1[nH]cnc2c1sc1nc3c(c(-c4ccc(Cl)cc4)c12)CCC3 | 51.2* | -51.2 | 1.79 | 1 | 105.9 | -0.3
C/C(=N\NC(=O)c1ccccc1)c1ccc(NC(=O)c2cccs2)cc1 | -79.2 | 79.2 | 1.28 | 1 | 135.9* | -0.7
